The values that follow come from ChEMBL document CHEMBL4229433, “The synthesis and evaluation of phenoxyacylhydroxamic acids as potential agents for Helicobacter pylori infections” (Bioorg Med Chem, 2018).

pIC50, pKi: −log10 of the molar value.

Assay [1] addresses T1, Urease subunit alpha/Urease subunit beta (Helicobacter pylori (strain ATCC 700392 / 26695) (Campylobacterpylori), UniProt P69996). Kind of assay: Inhibition of Helicobacter pylori ATCC 43504 urease assessed as reduction in ammonia production using urea as substrate preincubated for 1.5 hrs under cell free condition by indophenol method. The assay is classed as protein-complex assay, Helicobacter pylori NCTC 11637 = CCUG 17874 = ATCC 43504. In a few lines:
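Crude urease from H. pylori ATCC 43504 grown 24 h at 37 °C, micro-aerobic, in Brucella broth with 10% sheep blood. Cells were PBS-washed, frozen at −80 °C, sonicated with protease inhibitors, centrifuged, desalted on G-25 and kept in 50% glycerol at 4 °C. Enzyme (10U) was preincubated with compound 1.5 h at room temperature. Ammonia was read by the indophenol method.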

Assay [2] concerns the target T1, Urease subunit alpha/Urease subunit beta. Put plainly: Mixed-type inhibition of Helicobacter pylori ATCC 43504 urease assessed as enzyme-inhibitor complex using urea as substrate preincubated for 1.5 hrs. The assay is classed as protein-complex assay, Helicobacter pylori NCTC 11637 = CCUG 17874 = ATCC 43504. An outline of the steps: (§1)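 Ammonia production rate measured by the indophenol method over a urea concentration gradient at each fixed inhibitor concentration. Inhibition type was assigned by nonlinear fitting to the general kinetic equation. Ki and Ki' were taken as the X-axis intercepts of linear fits of the fitted parameters against inhibitor concentration.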

Assay [3] has as its target T2, Urease subunit alpha/Urease subunit beta (Helicobacter pylori (strain ATCC 700392 / 26695) (Campylobacterpylori)) (UniProt P69996+P14916). Kind of assay: (§2) Inhibition of urease in Helicobacter pylori ATCC 43504 assessed as reduction in ammonia production using urea as substrate preincubated for 1.5 hrs by indophenol method. Format: protein-complex assay. Conditions: Helicobacter pylori NCTC 11637 = CCUG 17874 = ATCC 43504. An outline of the steps: (§3)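 Crude urease from sonicated H. pylori cells (grown 24 h, 37 °C, microaerobic, Brucella broth + 10% sheep blood), PBS-washed, frozen at –80 °C, desalted on Sephadex G-25, stored in 50% glycerol at 4 °C; 10U enzyme preincubated with compound 1.5 h at room temperature; ammonia measured by Weatherburn indophenol method.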

The target in assay [4] is T1, Urease subunit alpha/Urease subunit beta. The description is as §2. Format: protein-complex assay, Helicobacter pylori NCTC 11637 = CCUG 17874 = ATCC 43504. An outline of the steps:
as §3

Assay [5] addresses T2, Urease subunit alpha/Urease subunit beta (Helicobacter pylori (strain ATCC 700392 / 26695) (Campylobacterpylori)). Kind of assay: Ratio of IC50 for inhibition of urease in Helicobacter pylori ATCC 43504 intact cells to IC50 for inhibition of Helicobacter pylori ATCC 43504 urease under cell free condition. The settings on record: Helicobacter pylori NCTC 11637 = CCUG 17874 = ATCC 43504.

For assay [6], the target named is T1, Urease subunit alpha/Urease subunit beta. Put plainly: Mixed-type inhibition of Helicobacter pylori ATCC 43504 urease assessed as enzyme-substrate-inhibitor complex using urea as substrate preincubated for 1.5 hrs. The assay is classed as protein-complex assay, Helicobacter pylori NCTC 11637 = CCUG 17874 = ATCC 43504. In a few lines:
as §1

Assay [7] addresses T2, Urease subunit alpha/Urease subunit beta (Helicobacter pylori (strain ATCC 700392 / 26695) (Campylobacterpylori)). Kind of assay: Potency index, ratio of acetohydroxamic acid IC50 to compound IC50 for inhibition of urease in Helicobacter pylori ATCC 43504. The settings on record: Helicobacter pylori NCTC 11637 = CCUG 17874 = ATCC 43504. Format: protein-complex assay.
Assay [8] shares this target. Kind of assay: Potency index, ratio of acetohydroxamic acid IC50 to compound IC50 for inhibition of Helicobacter pylori ATCC 43504 urease. Format: protein-complex assay. The settings on record: Helicobacter pylori NCTC 11637 = CCUG 17874 = ATCC 43504.

T2 sequence (P14916 whole entry, looked up): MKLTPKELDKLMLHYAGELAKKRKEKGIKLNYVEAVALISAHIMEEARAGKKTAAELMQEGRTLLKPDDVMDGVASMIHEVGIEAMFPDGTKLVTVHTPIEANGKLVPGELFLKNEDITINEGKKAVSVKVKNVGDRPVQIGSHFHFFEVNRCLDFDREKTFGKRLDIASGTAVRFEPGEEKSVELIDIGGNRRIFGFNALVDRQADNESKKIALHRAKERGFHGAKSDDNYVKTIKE
T2 sequence (P69996 whole entry, looked up): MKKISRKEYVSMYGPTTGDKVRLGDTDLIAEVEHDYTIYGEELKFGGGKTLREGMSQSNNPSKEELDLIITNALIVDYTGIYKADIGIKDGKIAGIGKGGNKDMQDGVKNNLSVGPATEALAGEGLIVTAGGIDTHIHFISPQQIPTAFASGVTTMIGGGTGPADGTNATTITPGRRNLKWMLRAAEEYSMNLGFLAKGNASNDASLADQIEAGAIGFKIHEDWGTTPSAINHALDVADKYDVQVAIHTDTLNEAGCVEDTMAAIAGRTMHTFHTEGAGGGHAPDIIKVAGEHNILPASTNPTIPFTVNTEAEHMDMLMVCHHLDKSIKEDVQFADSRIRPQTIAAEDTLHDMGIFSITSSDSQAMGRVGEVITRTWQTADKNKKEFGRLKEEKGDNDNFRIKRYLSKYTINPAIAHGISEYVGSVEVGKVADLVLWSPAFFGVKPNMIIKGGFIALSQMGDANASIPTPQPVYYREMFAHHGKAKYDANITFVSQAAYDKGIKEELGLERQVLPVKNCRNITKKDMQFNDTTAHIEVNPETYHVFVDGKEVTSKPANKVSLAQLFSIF
T1 sequence (P69996 whole entry): as the sequence (P69996 whole entry, looked up) above
T1 sequence (P14916 whole entry, further chain): as the sequence (P14916 whole entry, looked up) above

As for `O=C(COc1ccc(F)cc1)NO`, the pIC50 (usually the IC50 on a negative log10 scale, so that one unit is a factor of ten) in assay [1] is 4.72.

Consider `O=C(CCOc1ccc(Cl)cc1)NO`, for which the pIC50 is 6.36 in assay [1] and 5.09 in assay [4]. For the same compound, the pKi (in general, the Ki on a negative log10 scale, so that one unit is a factor of ten) was 7.37 in assay [2] and 7.27 in assay [6]. Further, the inhibition result in assay [3] was “Dose-dependent effect”. For the same compound, the Ratio IC50 in assay [5] lay within 14 to 24.

As to `O=C(COc1cc(Cl)cc(Cl)c1)NO`, in assay [1], the pIC50 is 5.49. Turning to `O=C(CCOc1ccc(Br)cc1)NO`, the pIC50 in assay [1] was 6.07; in assay [4], 4.79. Also, the inhibition entry in assay [3] is “Dose-dependent effect”. The Ratio IC50 in assay [5] fell in the range of 14 to 24. With `O=C(COc1cc(F)cc(F)c1)NO`, in assay [1], the negative-log IC50 (pIC50) was 3.69.

Take `COc1ccc(OCC(=O)NO)cc1`: the pIC50 in assay [1] is 4.31. On the same count and under the same terms, with `O=C(COc1ccc([N+](=O)[O-])cc1)NO` the figure was 4.21. Still for that read-out and setting: then `Cc1cc(C)cc(OCCC(=O)NO)c1`, with 4.98; and `O=C(COc1ccccc1Cl)NO`, with 4.11. Same read-out and setting: with `Cc1cc(C)cc(OCC(=O)NO)c1` the figure was 4.38. In the case of `O=C(CCOc1ccc(Cl)c(Cl)c1)NO`, the pIC50 in assay [1] was 7.21; in assay [4] it was 6.05. In addition, the inhibition entry in assay [3] is “Dose-dependent effect”. Also, the Ratio IC50 in assay [5] was 14 to 24; in assay [7] it was more than 120; in assay [8] it was more than 450. Take `O=C(CCOc1ccccc1)NO`: in assay [1], the pIC50 is 5.38. The same measure, in the same setting: then `Cc1ccc(OCCC(=O)NO)cc1`, with 5.86; and `O=C(COc1cc(Cl)ccc1Cl)NO`, with 5.04; and `O=C(COc1ccc(Br)cc1)NO`, with 5.27. Regarding `Cc1cccc(OCCC(=O)NO)c1`, the pIC50 in assay [1] is 5.47. Same read-out and setting: then `O=C(COc1ccccc1F)NO`, with 3.92. Turning to `Cc1ccccc1OCCC(=O)NO`, the pIC50 in assay [1] is 5.17.

Regarding `O=C(COc1ccc(Cl)cc1)NO`, in assay [1], the pIC50 is 5.90. In the case of `O=C(COc1ccccc1)NO`, in assay [1], the pIC50 is 3.88. As to `O=C(COc1cccc(Cl)c1Cl)NO`, the pIC50 in assay [1] is 3.75. Same read-out and setting: then `O=C(CCOc1ccc(F)cc1)NO`, with 5.95; and `Cc1ccc(OCC(=O)NO)cc1`, with 4.24. Same read-out and setting: then `Cc1ccccc1OCC(=O)NO`, with 3.81. Turning to `O=C(COc1ccc(Cl)cc1Cl)NO`, the pIC50 in assay [1] is 6.08; in assay [4], 4.67. The inhibition entry in assay [3] was “Dose-dependent effect”. Besides, the Ratio IC50 in assay [5] is 14 to 24. On to `COc1ccc(OCCC(=O)NO)cc1`, for which the pIC50 in assay [1] was 5.08. On the same count and under the same terms, then `O=C(COc1cccc(F)c1)NO`, with 4.57; and `O=C(CCOc1cccc(F)c1)NO`, with 5.69; and `O=C(COc1cccc(Cl)c1)NO`, with 4.98.

Take `O=C(COc1ccc(Cl)c(Cl)c1)NO`: the results for the pIC50 in assay [1] and in assay [4] were 6.28 and 4.89, respectively. For the same compound, the inhibition entry in assay [3] is “Dose-dependent effect”. In assay [5], the Ratio IC50 lay in the range of 14 to 24. Consider `O=C(COc1c(Cl)cccc1Cl)NO`, for which the pIC50 in assay [1] is 3.45. For `O=C(COc1ccccc1[N+](=O)[O-])NO`, the negative logarithm of the IC50 (pIC50) in assay [1] is 3.84. Still for that read-out and setting: with `O=C(COc1cccc([N+](=O)[O-])c1)NO` the figure was 4.02. Consider `O=C(CCOc1cccc(Cl)c1)NO`, for which, in assay [1], the pIC50 is 5.91. As to `O=C(CCOc1cc(Cl)ccc1Cl)NO`, in assay [1], the pIC50 is 4.88. On the same count and under the same terms, with `Cc1cccc(OCC(=O)NO)c1` the figure was 4.07; with `O=C(CCOc1cc(F)cc(F)c1)NO`, 5.29.
